# Test results: ChEMBL document CHEMBL4364254 (J Med Chem, 2019)
# pEC50, pIC50: −log10 of the molar value. Activity calls are given as the source filed them. The calls are words filed in the database; no cut-off is given here.
# Experiments:
# [1] = Displacement of [3H]batrachotoxinin from rat brain voltage-gated sodium ion channel site 2 after 60 mins by scintillation counting analysis
# [2] = molecular target: Amine oxidase [flavin-containing] A (Rattus norvegicus, UniProt P21396); test: Displacement of [3H]Ro41-1049 from rat brain MAOA after 60 mins by scintillation counting analysis
# [3] = molecular target: Muscarinic acetylcholine receptor M3 (Homo sapiens, UniProt P20309); test: Displacement of [3H]4-DAMP from recombinant human M3 receptor after 60 mins by scintillation counting analysis
# Mus musculus = test: Anti-hepatosteatosis activity in ethanol-induced C57BL/6 mouse model of hepatic steatosis assessed as reduction in liver weight at 0.3 mg/kg, po administered once daily via gavage for last 2 weeks of study measured post-last dose; assay type: functional, organism-based
# How it was run: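 Female C57BL/6J mice (9 weeks old, 19–21 g) were kept on Lieber–DeCarli liquid diet, with ethanol raised from 1 to 5% (v/v) over 15 d and then held for 4 weeks, pair-fed. Dosing was 0.03, 0.1 or 0.3 mg/kg by oral gavage once daily for the last 2 weeks, in 0.5% Na-CMC/1% NMP/0.3% Tween 80. Read-outs were Oil Red O on 10 μm liver sections imaged at 10× and liver weight normalized to brain weight. n = 6–10 per group; t test versus ethanol + vehicle.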
# [4] = molecular target: Prostaglandin G/H synthase 2 (Homo sapiens, UniProt P35354); test: Activity at human recombinant COX2 using arachidonic acid as substrate measured after 5 mins by ADHP reagent based fluorescence assay
# Sequence of Prostaglandin G/H synthase 2 (P35354 whole entry): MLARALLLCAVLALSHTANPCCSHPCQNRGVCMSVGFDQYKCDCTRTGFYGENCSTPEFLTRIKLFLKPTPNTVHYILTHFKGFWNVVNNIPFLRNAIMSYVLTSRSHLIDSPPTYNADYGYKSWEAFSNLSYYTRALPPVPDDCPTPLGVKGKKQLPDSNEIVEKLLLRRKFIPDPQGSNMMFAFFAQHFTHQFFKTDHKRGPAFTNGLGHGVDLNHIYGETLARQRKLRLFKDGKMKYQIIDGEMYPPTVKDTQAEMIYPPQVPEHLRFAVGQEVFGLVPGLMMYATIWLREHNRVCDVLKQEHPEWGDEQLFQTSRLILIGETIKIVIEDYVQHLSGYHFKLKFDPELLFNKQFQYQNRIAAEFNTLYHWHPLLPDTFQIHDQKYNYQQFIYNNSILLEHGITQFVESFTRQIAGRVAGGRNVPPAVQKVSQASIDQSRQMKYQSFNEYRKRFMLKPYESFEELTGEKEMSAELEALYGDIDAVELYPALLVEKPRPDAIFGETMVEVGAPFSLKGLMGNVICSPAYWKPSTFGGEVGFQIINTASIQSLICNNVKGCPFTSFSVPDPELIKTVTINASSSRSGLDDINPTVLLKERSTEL
# [5] = molecular target: 5-hydroxytryptamine receptor 2A (Homo sapiens, UniProt P28223); test: Displacement of [125I](+/-)DOI from recombinant human 5HT2A receptor after 60 mins by scintillation counting analysis
# [6] = molecular target: Voltage-dependent L-type calcium channel subunit alpha-1C (Rattus norvegicus, UniProt P22002); test: Displacement of [3H]nitrendipine from rat brain Cav1.2 dihydropyridine site after 90 mins by scintillation counting analysis
# Sequence of Voltage-dependent L-type calcium channel subunit alpha-1C (P22002 whole entry): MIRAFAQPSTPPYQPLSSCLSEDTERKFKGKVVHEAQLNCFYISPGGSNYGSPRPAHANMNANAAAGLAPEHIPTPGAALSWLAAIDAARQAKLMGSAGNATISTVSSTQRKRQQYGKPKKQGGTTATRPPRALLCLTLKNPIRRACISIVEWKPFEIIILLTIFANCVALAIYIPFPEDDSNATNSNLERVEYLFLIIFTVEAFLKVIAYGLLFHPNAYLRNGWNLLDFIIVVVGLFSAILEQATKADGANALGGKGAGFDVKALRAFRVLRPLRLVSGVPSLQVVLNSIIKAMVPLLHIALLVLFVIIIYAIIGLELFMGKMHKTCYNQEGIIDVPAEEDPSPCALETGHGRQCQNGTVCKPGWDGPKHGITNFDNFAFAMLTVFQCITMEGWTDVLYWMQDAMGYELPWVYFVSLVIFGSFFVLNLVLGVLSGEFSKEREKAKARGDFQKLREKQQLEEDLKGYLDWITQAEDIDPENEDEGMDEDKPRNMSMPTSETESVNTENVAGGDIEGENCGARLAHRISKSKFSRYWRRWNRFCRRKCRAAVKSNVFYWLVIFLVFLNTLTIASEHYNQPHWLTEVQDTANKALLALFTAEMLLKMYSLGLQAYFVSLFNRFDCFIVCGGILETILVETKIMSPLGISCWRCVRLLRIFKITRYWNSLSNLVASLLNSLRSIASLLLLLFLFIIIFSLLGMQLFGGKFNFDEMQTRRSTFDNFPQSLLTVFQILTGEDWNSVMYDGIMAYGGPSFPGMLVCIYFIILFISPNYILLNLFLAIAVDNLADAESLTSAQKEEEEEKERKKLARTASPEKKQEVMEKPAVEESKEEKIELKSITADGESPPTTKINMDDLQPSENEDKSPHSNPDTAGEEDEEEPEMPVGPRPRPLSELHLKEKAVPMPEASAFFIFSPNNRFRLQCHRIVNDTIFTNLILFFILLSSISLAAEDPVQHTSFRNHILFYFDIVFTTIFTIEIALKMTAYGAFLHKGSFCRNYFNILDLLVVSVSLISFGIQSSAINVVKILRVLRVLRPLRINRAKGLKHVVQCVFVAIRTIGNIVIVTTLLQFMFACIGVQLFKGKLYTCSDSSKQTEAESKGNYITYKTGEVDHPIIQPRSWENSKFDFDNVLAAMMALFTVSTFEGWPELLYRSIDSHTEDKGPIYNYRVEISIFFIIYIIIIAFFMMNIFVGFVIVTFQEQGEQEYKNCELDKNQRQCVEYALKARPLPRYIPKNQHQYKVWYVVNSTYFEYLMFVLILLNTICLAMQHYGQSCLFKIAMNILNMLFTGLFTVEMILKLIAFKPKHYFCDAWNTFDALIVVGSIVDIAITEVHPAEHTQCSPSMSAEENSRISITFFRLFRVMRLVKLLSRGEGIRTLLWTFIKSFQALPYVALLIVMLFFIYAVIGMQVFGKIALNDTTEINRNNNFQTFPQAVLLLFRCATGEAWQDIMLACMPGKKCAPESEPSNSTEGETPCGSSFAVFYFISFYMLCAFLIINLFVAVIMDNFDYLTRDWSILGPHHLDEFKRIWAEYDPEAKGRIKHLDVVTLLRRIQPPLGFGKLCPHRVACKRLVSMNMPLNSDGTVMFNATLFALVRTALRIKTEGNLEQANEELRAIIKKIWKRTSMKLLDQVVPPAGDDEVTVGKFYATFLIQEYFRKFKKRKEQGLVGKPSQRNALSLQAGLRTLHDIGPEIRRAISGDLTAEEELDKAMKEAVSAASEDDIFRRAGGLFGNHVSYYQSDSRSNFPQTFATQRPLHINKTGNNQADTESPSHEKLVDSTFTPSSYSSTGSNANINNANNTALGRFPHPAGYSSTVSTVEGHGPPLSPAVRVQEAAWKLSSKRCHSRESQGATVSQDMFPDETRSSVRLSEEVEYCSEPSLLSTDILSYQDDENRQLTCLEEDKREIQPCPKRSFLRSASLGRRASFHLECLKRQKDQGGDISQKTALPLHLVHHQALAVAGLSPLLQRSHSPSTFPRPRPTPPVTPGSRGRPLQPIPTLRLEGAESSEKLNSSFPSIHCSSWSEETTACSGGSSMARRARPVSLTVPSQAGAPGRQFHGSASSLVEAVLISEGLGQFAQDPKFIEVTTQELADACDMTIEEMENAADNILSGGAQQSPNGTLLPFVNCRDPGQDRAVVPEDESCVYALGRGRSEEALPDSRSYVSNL
# [7] = molecular target: Beta-2 adrenergic receptor (Homo sapiens, UniProt P07550); test: Displacement of [3H](-)CGP12177 from recombinant human beta2 adrenergic receptor after 120 mins by scintillation counting analysis
# [8] = molecular target: Sodium-dependent serotonin transporter (Homo sapiens, UniProt P31645); test: Displacement of [3H]imipramine from recombinant human serotonin transporter after 120 mins by scintillation counting analysis
# Adenosine receptor A2a = Adenosine receptor A2a (Homo sapiens, UniProt P29274); test: Displacement of [3H]CGS21680 from recombinant human adenosine A2A receptor after 120 mins by scintillation counting analysis
# [9] = molecular target: Tyrosine-protein kinase Lck (Homo sapiens, UniProt P06239); test: Activity at recombinant human LCK using Ulight-Poly GAT[EAY(1:1:1)]n as substrate measured after 10 mins by LANCE assay
# Sequence of Tyrosine-protein kinase Lck (P06239 whole entry): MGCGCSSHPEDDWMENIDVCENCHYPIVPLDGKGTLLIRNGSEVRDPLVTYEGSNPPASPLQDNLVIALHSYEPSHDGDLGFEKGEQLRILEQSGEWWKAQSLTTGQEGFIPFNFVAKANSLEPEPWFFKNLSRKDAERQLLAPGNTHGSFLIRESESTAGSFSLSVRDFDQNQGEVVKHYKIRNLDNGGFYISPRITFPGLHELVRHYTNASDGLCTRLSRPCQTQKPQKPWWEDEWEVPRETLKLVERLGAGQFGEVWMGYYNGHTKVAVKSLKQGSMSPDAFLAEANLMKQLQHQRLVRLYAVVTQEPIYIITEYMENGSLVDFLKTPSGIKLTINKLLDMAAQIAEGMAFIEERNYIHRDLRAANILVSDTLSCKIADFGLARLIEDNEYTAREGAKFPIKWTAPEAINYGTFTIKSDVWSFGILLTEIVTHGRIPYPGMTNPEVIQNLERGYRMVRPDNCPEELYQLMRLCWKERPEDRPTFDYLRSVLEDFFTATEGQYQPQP
# Endothelin-1 receptor = Endothelin-1 receptor (Homo sapiens, UniProt P25101); test: Displacement of [125I]endothelin-1 from recombinant human ETA receptor after 120 mins by scintillation counting analysis
# Mu-type opioid receptor = Mu-type opioid receptor (Homo sapiens, UniProt P35372); test: Displacement of [3H]DAMGO from recombinant human MOR after 120 mins by scintillation counting analysis
# Histamine H2 receptor = Histamine H2 receptor (Homo sapiens, UniProt P25021); test: Displacement of [125I]APT from recombinant human H2 receptor after 120 mins by scintillation counting analysis
# Sequence of Histamine H2 receptor (P25021 whole entry): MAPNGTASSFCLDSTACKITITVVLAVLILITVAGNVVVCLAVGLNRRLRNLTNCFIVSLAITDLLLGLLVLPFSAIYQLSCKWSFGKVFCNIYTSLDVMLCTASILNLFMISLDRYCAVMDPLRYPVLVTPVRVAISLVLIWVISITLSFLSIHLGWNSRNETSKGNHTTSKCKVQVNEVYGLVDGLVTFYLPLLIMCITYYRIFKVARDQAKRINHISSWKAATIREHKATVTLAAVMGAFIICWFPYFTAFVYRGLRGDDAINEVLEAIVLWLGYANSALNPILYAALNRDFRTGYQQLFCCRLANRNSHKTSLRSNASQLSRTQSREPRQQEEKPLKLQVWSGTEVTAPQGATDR
# Vasopressin V1a receptor = Vasopressin V1a receptor (Homo sapiens, UniProt P37288); test: Displacement of [3H]AVP from recombinant human V1A receptor after 60 mins by scintillation counting analysis
# [10] = molecular target: Kappa-type opioid receptor (Homo sapiens, UniProt P41145); test: Displacement of [3H]U69593 from recombinant human KOR after 60 mins by scintillation counting analysis
# [11] = molecular target: 3',5'-cyclic-AMP phosphodiesterase 4D (Homo sapiens, UniProt Q08499); test: Activity at human recombinant PDE4D2 using [3H]cAMP as substrate measured after 20 mins by scintillation counting analysis
# Sequence of 3',5'-cyclic-AMP phosphodiesterase 4D (Q08499 whole entry): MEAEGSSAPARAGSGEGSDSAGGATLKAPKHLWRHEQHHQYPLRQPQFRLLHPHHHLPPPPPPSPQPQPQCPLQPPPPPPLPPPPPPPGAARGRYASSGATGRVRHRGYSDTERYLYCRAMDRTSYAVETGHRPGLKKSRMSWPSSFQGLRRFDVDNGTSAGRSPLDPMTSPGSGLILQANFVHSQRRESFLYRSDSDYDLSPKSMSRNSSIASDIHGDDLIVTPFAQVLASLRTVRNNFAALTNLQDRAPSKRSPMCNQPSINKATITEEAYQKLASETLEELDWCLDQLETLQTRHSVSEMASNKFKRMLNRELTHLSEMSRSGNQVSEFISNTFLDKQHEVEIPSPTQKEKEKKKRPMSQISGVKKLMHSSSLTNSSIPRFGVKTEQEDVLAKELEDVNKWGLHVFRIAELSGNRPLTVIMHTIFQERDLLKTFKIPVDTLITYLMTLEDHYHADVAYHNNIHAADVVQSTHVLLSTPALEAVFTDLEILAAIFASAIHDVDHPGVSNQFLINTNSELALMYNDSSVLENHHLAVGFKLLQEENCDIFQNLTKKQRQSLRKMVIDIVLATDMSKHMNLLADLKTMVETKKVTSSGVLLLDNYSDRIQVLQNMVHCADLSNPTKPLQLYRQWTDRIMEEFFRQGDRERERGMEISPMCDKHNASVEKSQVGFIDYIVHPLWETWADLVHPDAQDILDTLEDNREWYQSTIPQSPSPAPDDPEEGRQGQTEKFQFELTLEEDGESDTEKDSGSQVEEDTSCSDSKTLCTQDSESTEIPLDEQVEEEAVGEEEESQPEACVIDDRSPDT
# [12] = molecular target: GABA-A receptor; anion channel; test: Displacement of [3H]flunitrazepam from rat brain GABAA ion channel after 60 mins by scintillation counting analysis
# [13] = molecular target: Neuronal acetylcholine receptor; alpha4/beta2 (Homo sapiens, UniProt P17787+P43681); test: Displacement of [3H]cytisine from recombinant human alpha4beta2 nAChR after 120 mins by scintillation counting analysis; assay type: protein-complex assay
# [14] = molecular target: Alpha-2A adrenergic receptor (Homo sapiens, UniProt P08913); test: Displacement of [3H]RX 821002 from recombinant human alpha 2A adrenoceptor after 60 mins by scintillation counting analysis
# [15] = molecular target: Muscarinic acetylcholine receptor M2 (Homo sapiens, UniProt P08172); test: Displacement of [3H]AF-DX 384 from recombinant human M2 receptor after 60 mins by scintillation counting analysis
# [16] = molecular target: Sodium-dependent dopamine transporter (Homo sapiens, UniProt Q01959); test: Displacement of [3H]BTCP from recombinant human dopamine transporter after 120 mins by scintillation counting analysis
# [17] = Displacement of [125I]alpha-dendrotoxin from rat brain voltage-gated potassium ion channel after 60 mins by scintillation counting analysis
# [18] = molecular target: 5-hydroxytryptamine receptor 1B (Homo sapiens, UniProt P28222); test: Displacement of [3H]GR125743 from recombinant human 5HT1B after 60 mins by scintillation counting analysis
# Sequence of 5-hydroxytryptamine receptor 1B (P28222 whole entry): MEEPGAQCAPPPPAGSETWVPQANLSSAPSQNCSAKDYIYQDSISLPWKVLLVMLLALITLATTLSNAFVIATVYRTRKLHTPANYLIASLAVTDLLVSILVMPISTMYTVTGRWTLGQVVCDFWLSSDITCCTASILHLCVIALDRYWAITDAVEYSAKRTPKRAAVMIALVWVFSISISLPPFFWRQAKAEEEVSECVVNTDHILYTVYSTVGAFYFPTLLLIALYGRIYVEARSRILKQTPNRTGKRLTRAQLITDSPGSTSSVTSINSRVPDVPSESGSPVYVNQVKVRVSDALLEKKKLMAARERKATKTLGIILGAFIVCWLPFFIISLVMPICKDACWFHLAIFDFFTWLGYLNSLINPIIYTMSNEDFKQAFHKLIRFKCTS
# [19] = molecular target: Cholecystokinin receptor type A (Homo sapiens, UniProt P32238); test: Displacement of [125I]CCK-8s from recombinant human CCK1 receptor after 60 mins by scintillation counting analysis
# Cytochrome P450 2B6 = Cytochrome P450 2B6 (Homo sapiens, UniProt P20813); test: Induction of CYP2B6 in human HepaRG cells at 10 uM measured after 24 hrs by qRT-PCR analysis relative to phenobarbital; assay type: ADME, cell-based; conditions: hepatocytes
# How it was run: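 Cryopreserved HepaRG cells were plated on collagen I in Williams' E medium with GlutaMAX. On day 4 they were treated with 10 μM compound in serum-free induction medium for 24 h at 37 °C; the vehicle was 1% DMSO. Positive controls were omeprazole 50 μM (CYP1A2), phenobarbital 1 mM (CYP2B6) and rifampicin 10 μM (CYP3A4). mRNA was read by TaqMan qPCR with GAPDH as reference, using ΔΔCt, and expressed as % of the positive control.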
structure (smiles),measurement,setting,value
O=C(Nc1ccc(OC(F)F)nc1)NC1CCN(c2ncnc3c2nc(-c2ccccc2Cl)n3-c2ccc(Cl)cc2)CC1,pEC50,[1],< 5.00
same,pIC50,[1],< 5.00
same,pEC50,[2],< 5.00
same,pIC50,[2],< 5.00
same,pEC50,[3],< 5.00
same,pIC50,[3],< 5.00
same,Activity,Mus musculus,Active
same,pEC50,[4],< 5.00
same,pIC50,[4],< 5.00
same,pEC50,[5],< 5.00
same,pIC50,[5],< 5.00
same,pEC50,[6],< 5.00
same,pIC50,[6],< 5.00
same,pEC50,[7],< 5.00
same,pIC50,[7],< 5.00
same,pEC50,[8],< 5.00
same,pIC50,[8],< 5.00
same,pEC50,Adenosine receptor A2a,< 5.00
same,pIC50,Adenosine receptor A2a,< 5.00
same,pEC50,[9],< 5.00
same,pIC50,[9],< 5.00
same,pEC50,Endothelin-1 receptor,< 5.00
same,pIC50,Endothelin-1 receptor,< 5.00
same,pEC50,Mu-type opioid receptor,< 5.00
same,pIC50,Mu-type opioid receptor,< 5.00
same,pEC50,Histamine H2 receptor,< 5.00
same,pIC50,Histamine H2 receptor,< 5.00
same,pEC50,Vasopressin V1a receptor,< 5.00
same,pIC50,Vasopressin V1a receptor,< 5.00
same,pEC50,[10],< 5.00
same,pIC50,[10],< 5.00
same,pEC50,[11],< 5.00
same,pIC50,[11],< 5.00
same,pEC50,[12],< 5.00
same,pIC50,[12],< 5.00
same,pEC50,[13],< 5.00
same,pIC50,[13],< 5.00
same,pEC50,[14],< 5.00
same,pIC50,[14],< 5.00
same,pEC50,[15],< 5.00
same,pIC50,[15],< 5.00
same,pEC50,[16],< 5.00
same,pIC50,[16],< 5.00
same,pEC50,[17],< 5.00
same,pIC50,[17],< 5.00
same,pEC50,[18],< 5.00
same,pIC50,[18],< 5.00
same,pEC50,[19],< 5.00
same,pIC50,[19],< 5.00
same,Activity,Cytochrome P450 2B6,< 10%
